Measured values taken from the RNAGym collection of RNA variant scans (doi:10.1126/science.aae0568).
This sample holds only a part of the variants without activity.

B1: tRNA (parent)
chain: GUUCCGUUGGCGUAAUGGUAACGCGUCUCCCUCCUAAGGAGAAGACUGCGGGUUCGAGUCCCGUACGGAACG

Variants of: B1
Assay: yeast fitness relative to wild type (ratio to wild type); higher = fitter; tRNA-Arg(CCU), competitive growth, 37 C, YPD
Method in brief: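 A pool of Saccharomyces cerevisiae strains, each with a tRNA-Arg(CCU) gene variant at the native genomic locus, was competed in YPD at 37°C for 24 hours across six parallel replicates. The variants had been chemically synthesised at a 3% per-site mutation rate over 69 sites, and gene amplicons before and after competition were read by 100-nucleotide paired-end sequencing. Darwinian fitness relative to wild type rested on changes in genotype frequencies. Genotypes required ≥ 100 starting reads, and estimates < 0.5 were set to 0.5.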

Row | Variant | yeast fitness
1 | A21G A42U G56A C61U | ≤ 0.5
2 | A21C U28C A45G | 0.603
3 | A21G A37U C66U | ≤ 0.5
4 | A21G C31U | 0.872
5 | A21G C60G A70C | 0.579
6 | A21C C33U C61A G68C | ≤ 0.5
7 | A21G A57U A70U | 0.582
8 | A21G A45C A69U | 0.762
9 | A21C U32A U35C | ≤ 0.5
10 | A21G C29A A69C | ≤ 0.5
11 | A21C G23A G52C A57C | ≤ 0.5
12 | A21G C61G C66G | ≤ 0.5
13 | A21G C33G C34G U47A G50A | ≤ 0.5
14 | A21G A36U | 0.583
15 | A21G C49U A65C | 0.747
16 | A21G C33A A65C A70C | 0.54
17 | A21G A70C | 0.993
18 | A21G C22A C29A C61U | ≤ 0.5
19 | A21G C27U A69C | 0.781
20 | A21G C22A C49A G56C | ≤ 0.5
21 | A21C C34A A37G | 0.513
22 | A21G C49U G63A | 0.804
23 | A21C C46U G67A | 0.619
24 | A21C C49A A70G | 0.626

Row | Variant | yeast fitness
25 | A21C G23U G48C | ≤ 0.5
26 | A21G C61U A70G | 0.761
27 | A21G A57C | 0.709
28 | A21C C30G C66A | 0.572
29 | A21C C34G A36G C46A | 0.586
30 | A21C C34U C66U | ≤ 0.5
31 | A21C C46U | 0.909
32 | A21G C22U G63A | 0.572
33 | A21C C62G A65C | ≤ 0.5
34 | A21C U32C | 0.864
35 | A21C U59A A65U | ≤ 0.5
36 | A21G C24G A37U | 0.573
37 | A21C C46U A69C | 0.668
38 | A21G C22A A40U C61U | 0.507
39 | A21G A45G C46G A70U | ≤ 0.5
40 | A21G A42G | 0.714
41 | A21G C30A C55A | ≤ 0.5
42 | A21G C49U U53C C61G | ≤ 0.5
43 | A21C C33G G39A | ≤ 0.5
44 | A21G A57G C66G | 0.599
45 | A21G A36G G38C C49U | ≤ 0.5
46 | A21C C31A | 0.725
47 | A21C C31U | 0.733
48 | A21C U26C A57U | ≤ 0.5

Row | Variant | yeast fitness
49 | A21G C30A | 1
50 | A21G C49A G56A | 0.533
51 | A21G C34A | 0.646
52 | A21G C29A C46U U59C | ≤ 0.5
53 | A21G C34G C55G | ≤ 0.5
54 | A21G C46G | 0.987
55 | A21G C22U C30G G51A A69U | 0.551
56 | A21G C27A A37U G63C | ≤ 0.5
57 | A21G C22A G25A C46U U54A | ≤ 0.5
58 | A21C C62U C66U | 0.533
59 | A21C C62U G68C | 0.601
60 | A21C C29U C31G A43U | 0.612
61 | A21C C31A C33G A45G G48A A65U | ≤ 0.5
62 | A21G C22G G25A G63A | ≤ 0.5
63 | A21G C22A A40U | ≤ 0.5
64 | A21G A42C G50A | 0.648
65 | A21G C27U A70G | 0.792
66 | A21G A40G A42U U59G | ≤ 0.5
67 | A21G C22U C46U G56C | ≤ 0.5
68 | A21C C61A G68A | 0.515
69 | A21G C33G A40G | 0.562
70 | A21G C49A U54C A65G | ≤ 0.5
71 | A21C C46G C49G | 0.655
72 | A21C G44C G50A A57G G68C | ≤ 0.5

Row | Variant | yeast fitness
73 | A21G C34U A65C | ≤ 0.5
74 | A21G C27A A36U A40G G52C G67A | ≤ 0.5
75 | A21C C31A C33G A45G G48A | 0.579
76 | A21C C62A | 0.788
77 | A21C C62U | 0.798
78 | A21C C62G | 0.723
79 | A21C C61G C62G | ≤ 0.5
80 | A21G C29G G58C A70C | ≤ 0.5
81 | A21G A40C G50C | ≤ 0.5
82 | A21C G23A C49A C60G G63A | ≤ 0.5
83 | A21C C29U C31G A43U A65U | 0.593
84 | A21G A43U G58C U59C | 0.67
85 | A21C U26A C31U | ≤ 0.5
86 | A21C G25A C30A A37U C66A | ≤ 0.5
87 | A21C C34U C49U | ≤ 0.5
88 | A21G C29G C46U C60U G67C | ≤ 0.5
89 | A21C U28G A43C G52C | ≤ 0.5
90 | A21G C27U G56C | 0.57
91 | A21G C49G G56C | ≤ 0.5
92 | A21G A40C C55A | ≤ 0.5
93 | A21G A43C C60A | ≤ 0.5
94 | A21G C30A C31U A57G A65U A69U | ≤ 0.5
95 | A21G C61G G67A | ≤ 0.5
96 | A21G A43U | 0.963

Row | Variant | yeast fitness
97 | A21C C31G C62U A69G | ≤ 0.5
98 | A21G C29U G41C | 0.562
99 | A21G C22A C62U C66A | ≤ 0.5
100 | A21G C29G C62U | 0.651
101 | A21G C22U A57G | 0.614
102 | A21C C31A C46A U54C | ≤ 0.5
103 | A21C U28A G50A | ≤ 0.5
104 | A21C C34A | 0.605
105 | A21C C34A G38A A45U | 0.546
106 | A21C G68C A69U | ≤ 0.5
107 | A21C G25C U26G | 0.59
108 | A21G C27U C61G A65U | ≤ 0.5
109 | A21G C22G G25A G63A A69U | ≤ 0.5
110 | A21C C34G A36G C46A C66A A70G | ≤ 0.5
111 | A21G C22G C49U G51A | 0.603
112 | A21C C30U A45G | ≤ 0.5
113 | A21G C33A C55A A65C A70C | ≤ 0.5
114 | A21G A36U U53A | 0.58
115 | A21G A36G A65C | 0.664
116 | A21C C61G | 0.585
117 | A21C G58C A65U | 0.521
118 | A21G C22G U53C C55G | 0.698
119 | A21G C55U | 0.704
120 | A21C G58C C66U | ≤ 0.5

Row | Variant | yeast fitness
121 | A21G C24U | 0.989
122 | A21G C49A C62U | 0.544
123 | A21C U28G A43C G52C G67U | ≤ 0.5
124 | A21G A42C A43U G56C C66U | 0.598
125 | A21G C60U | 0.713
126 | A21G C60A | 0.577
127 | A21C G67C | 0.654
128 | A21G C27G G63A | ≤ 0.5
129 | A21C G44C | 0.627
130 | A21G A65G | 1.01
131 | A21G C22A G56A A65C | 0.528
132 | A21C U26G A65G A69C | ≤ 0.5
133 | A21C U59C | 0.777
134 | A21G C27G C29A G50A | ≤ 0.5
135 | A21C G56A | 0.946
136 | A21C C46U A65U | 0.556
137 | A21C G48C | 0.788
138 | A21C G25C U26G C62A | ≤ 0.5
139 | A21C G23U C62U A65G | ≤ 0.5
140 | A21C C46G A65U | 0.658
141 | A21C G68A | 0.799
142 | A21C G68U | 0.789
143 | A21C C30G U54C C55G A70G | ≤ 0.5
144 | A21C U47A G52C | 0.662

Row | Variant | yeast fitness
145 | A21G C24U G51C | ≤ 0.5
146 | A21C C30A C62U A70U | ≤ 0.5
147 | A21G A37C A43U | 0.618
148 | A21C U47C A65C | ≤ 0.5
149 | A21G A37C A57C | ≤ 0.5
150 | A21G C24G C31A G44A | 0.571
151 | A21C G23U | 0.714
152 | A21C G23A G58C A65U | ≤ 0.5
153 | A21G C34G A42U | ≤ 0.5
154 | A21C G58C | 0.84
155 | A21C U28G C33U C34U A43U G50A A69C | ≤ 0.5
156 | A21G C34U G63U | ≤ 0.5
157 | A21G A42G A45G | 0.989
158 | A21G C24A A69U A70G | ≤ 0.5
159 | A21C U32C C34A | ≤ 0.5
160 | A21G C22U A37U A45G C46G C55A | ≤ 0.5
161 | A21G A42G A65C G67A | ≤ 0.5
162 | A21C U26A A40U | 0.534
163 | A21G A40G A42C U53A U54C | ≤ 0.5
164 | A21G A36G C60U | 0.531
165 | A21C C30U A43U G48C | ≤ 0.5
166 | A21G A36G A40C A42C | ≤ 0.5
167 | A21C C30U U32G U53C G67A | ≤ 0.5
